This is an account of results in ChEMBL document CHEMBL1143933, “Synthesis, dopaminergic profile, and molecular dynamics calculations of N-aralkyl substituted 2-aminoindans” (Bioorg Med Chem, 2008).

Format in all cases: functional, organism-based
The test system of assay [1] is Rattus norvegicus. Description: Induction of stereotyped behavior in icv dosed Sprague-Dawley rat. A digest of the protocol:
(§1)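 Cannula placed in the right lateral ventricle under pentobarbital (40 mg/kg, ip) at 0.40 mm bregma, 1.1 mm lateral, 2.2 mm ventral. After 3 days, compound (0.6 or 6.0 µg/5 µl, or 50 µg/5 µl) or 0.9% NaCl infused at 0.5 µl/min. Starting 5 min later, behavior observed for 45 min in Plexiglas chambers. Gnawing recorded by computer at 4.5 min intervals. Four rats per measurement; ANOVA with Duncan's test.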

For assay [2], the system named is Rattus norvegicus. Put plainly: Diuretic effect in icv dosed Sprague-Dawley rat assessed as increase in urine volume after 6 hrs. The procedure, abridged:
(§2)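 Adult male Sprague-Dawley rats (220–280 g) fitted with a cannula in the left lateral cerebroventricle under pentobarbital (40 mg/kg, ip), then allowed at least 3 days of recovery. Single ICV injection of 50 µg/10 µl, or vehicle NaCl 0.9%. Oral water load of 20 ml/kg, then individual metabolic cages. Urine collected at 3 and 6 h, with the bladder emptied at 6 h. Sodium measured by flame photometry. N = 6–8 per group; two-way ANOVA with Newman–Keuls.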

Assay [3] concerns Rattus norvegicus. Description: Natriuretic effect in icv dosed Sprague-Dawley rat assessed as increase in sodium excretion after 6 hrs. A digest of the protocol:
as §2

Assay [4] deals with Rattus norvegicus. Put plainly: Natriuretic effect in icv dosed Sprague-Dawley rat assessed as increase in sodium excretion after 3 hrs. The procedure, abridged:
as §2

For assay [5], the system named is Rattus norvegicus. Description: Inhibition of dopamine-induced diuresis in icv dosed Sprague-Dawley rat. The procedure, abridged:
(§3)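 Male Sprague-Dawley rats (220–280 g) with a left lateral ventricle cannula. ICV pretreatment of 50 µg/5 µl, or vehicle 5 µl, given 15 min before ICV dopamine (100 µg/5 µl) or saline, then oral water 20 ml/kg. Urine volume and sodium (flame photometry) measured over 3 h and 6 h collections. N = 6–8; two-way ANOVA with Newman–Keuls.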

The test system of assay [6] is Rattus norvegicus. Put plainly: Inhibition of dopamine-induced natriuresis in icv dosed Sprague-Dawley rat. The procedure, abridged:
as §3

Assay [7] has as its system Rattus norvegicus. Description: Induction of stereotyped behavior in Sprague-Dawley rat at 0.6 ug/ul, icv. The procedure, abridged:
as §1

Assay [8] relates to Rattus norvegicus. Put plainly: Induction of stereotyped behavior in Sprague-Dawley rat at 6 ug/ul, icv. A digest of the protocol: as §1
Assay [9] relates to Rattus norvegicus. Put plainly: Reduction of apomorphine-induced stereotyped behavior in Sprague-Dawley rat at 0.6 ug/ul, icv. The procedure, abridged:
(§4)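 Rats cannulated in the right lateral ventricle. ICV infusion of 0.6 or 6.0 µg/5 µl, or 0.9% NaCl, at 0.5 µl/min. Apomorphine HCl (1 mg/kg) given 1 min before observation began. Stereotyped gnawing recorded by computer at 4.5 min intervals for 45 min. Four rats per measurement; means ± SEM; ANOVA with Duncan's multiple range test.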

The test system of assay [10] is Rattus norvegicus. Description: Reduction of apomorphine-induced stereotyped behavior in Sprague-Dawley rat at 6 ug/ul, icv. A digest of the protocol:
as §4

Calls of active or inactive are those of the source. The rule behind the calls is not given here.

Turning to `CCC(C)NC1Cc2ccc(O)c(O)c2C1` (configuration not stated), the outcome in the assay on Rattus norvegicus [1], in the assay on Rattus norvegicus [2] and with Rattus norvegicus [3] was Active.
Turning to `CC(Cc1ccc(O)c(O)c1)NC1Cc2ccc(O)c(O)c2C1` (configuration not stated), the outcome in the assay with Rattus norvegicus [4], in the assay with Rattus norvegicus [7], in the assay with Rattus norvegicus [8], in the assay with Rattus norvegicus [2] and with Rattus norvegicus [3] was inactive. Further, the outcome in the assay with Rattus norvegicus [5], in the assay with Rattus norvegicus [6], in the assay on Rattus norvegicus [9] and in the assay with Rattus norvegicus [10] was Active.
